Source: ChEMBL document CHEMBL5113504, “Discovery of potent benzoxaborole inhibitors against SARS-CoV-2 main and dengue virus proteases” (Eur J Med Chem, 2022)
The source made the active and inactive calls. No cut-off for these calls is given here.

Legend:
Genome polyprotein [1] = target: T1, Genome polyprotein (dengue virus type 2, UniProt P29990); experiment: Inhibition of full length DENV2 NS2B-NS3 protease in human HeLa cells expressing luciferase reporter gene incubated for 24 hrs by luminescence analysis; format: cell-based
Method in brief: (§1)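 Stable DENV2pro reporter HeLa cells seeded at 2×10^4 per well and dosed immediately; 24 h at 37 °C, lysed 15 min, coelenterazine (2.75 μM in PBS) injected, luminescence read 5 s. Triplicates; % inhibition vs untreated cells; EC50 by 4-parameter fit with cell-free background subtraction.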

HeLa [2] = experiment: Cytotoxicity against human HeLa cells expressing luciferase-based DENV-2 protease reporter system assessed as reduction in cell viability by celltiter-blue assay; format: toxicity
Method in brief: (§2)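 CellTiter-Blue viability in HeLa reporter cells or Huh-7 cells, on plates run in parallel with the reporter or titer-reduction assay under the same treatment; each concentration in triplicate.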

[3] = target: Replicase polyprotein 1ab (Severe acute respiratory syndrome coronavirus 2) (UniProt P0DTD1); experiment: Inhibition of C-terminal His tagged SARS CoV-2 main protease transfected in Escherichia coli BL21 (DE3) using 2-Abz-Ser-AlaVal-Leu-Gln-Ser-Gly-Tyr(3-NO2)-Arg-OH as substrate at 50 uM preincubated for 15 mins followed by substrate addition and measured after 15 mins by FRET assay relative to control; conditions: time 30.0 min
[4] = target: T2, Replicase polyprotein 1ab (Severe acute respiratory syndrome coronavirus 2, UniProt P0DTD1); experiment: Chemical stability of the compound in SARS-CoV-2 main protease assay buffer assessed as SARS-CoV-2 main protease-mediated amide bond cleavage at 100 uM measured after 8 hrs by HPLC based UV-Vis analysis; format: ADME; conditions: severe acute respiratory syndrome coronavirus 2, buffer
Method in brief: (§3)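 Compound incubated with isolated protease (SARS-CoV-2 Mpro or DENV-2 protease) in that enzyme's assay buffer for 8 h; remaining compound quantified by HPLC with UV/Vis detection (peak AUC).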

[5] = target: T2, Replicase polyprotein 1ab; experiment: Inhibition of C-terminal His tagged SARS CoV-2 main protease transfected in Escherichia coli BL21 (DE3) using 2-Abz-Ser-AlaVal-Leu-Gln-Ser-Gly-Tyr(3-NO2)-Arg-OH as substrate preincubated for 15 mins followed by substrate addition and measured after 15 mins by FRET assay
[6] = target: Genome polyprotein (dengue virus type 2) (UniProt P29990); experiment: Inhibition of full length DENV2 NS2B-NS3 protease in human HeLa cells expressing luciferase reporter gene at 12.5 uM incubated for 24 hrs by luminescence analysis relative to control; format: cell-based; method in brief: as §1
Genome polyprotein [7] = target: T1, Genome polyprotein; experiment: Chemical stability of the compound in DENV2 NS2B-NS3 protease assay buffer assessed as DENV2 NS2B-NS3 protease-mediated amide bond cleavage by measuring reduction in AUC at 100 uM measured after 8 hrs by HPLC analysis; format: ADME; conditions: dengue virus type 2, buffer; method in brief: as §3
[8] = Permeability of compound in PBS at pH 7.4 measured after 5 hrs by HPLC-UV based PAMPA assay; format: ADME; conditions: pH 7.4, 5 h
HeLa [9] = experiment: Cytotoxicity against human HeLa cells expressing renilla luciferase reporter construct assessed as reduction in cell viability at 12.5 uM by luciferase based analysis; format: toxicity
[10] = target: Replicase polyprotein 1ab (Severe acute respiratory syndrome coronavirus 2) (UniProt P0DTD1); experiment: Binding affinity to C-terminal His tagged SARS CoV-2 main protease transfected in Escherichia coli BL21 (DE3) assessed as covalent bond formation by measuring mass adduct at 100 uM by ESI-TOF analysis
Method in brief: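 Compounds at 100 μM incubated with active Mpro (3 μM) in 50 mM Tris-HCl pH 7.4, 100 mM NaCl, 20% v/v ethylene glycol, 0.0016% Brij 58; adducts sought by LC-ESI-TOF MS, C18 column, water/acetonitrile with 0.1% formic acid gradient, negative mode.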

Huh-7 = experiment: Cytotoxicity against human Huh-7 cells infected with Dengue virus serotype 2 assessed as reduction in cell viability by celltiter-blue assay; format: toxicity, cell-based; method in brief: as §2
dengue virus type 2 = experiment: Antiviral activity against Dengue virus serotype 2 infected in Huh-7 cells assessed as reduction in virus titer at 12.5 uM incubated for 48 hrs followed by infection of Vero E6 cells with supernatant and measured after 7 days by crystal violet staining based analysis relative to control; format: functional; set-up: scale not given: the % may be the effect or the level left; conditions: time 9 day
Method in brief: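 Huh-7 cells (1×10^4/well, overnight) infected with DENV-2 at MOI 1 for 2 h, medium changed, compound added; 48 h, triplicate supernatants pooled. Titer by plaque assay: Vero E6 infected 1 h with 10^-1 to 10^-6 dilutions, plaque medium 7 days, formaldehyde-fixed, crystal violet stained, plaques counted.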

[11] = Selectivity index, ratio of CC50 for cytotoxicity against human HeLa cells expressing luciferase-based DENV-2 protease reporter system to EC50 for inhibition of full length DENV2 NS2B-NS3 protease in human HeLa cells expressing luciferase reporter gene; format: toxicity, cell-based; conditions: read-out: Ratio CC50/EC50
[12] = target: Replicase polyprotein 1ab (Severe acute respiratory syndrome coronavirus 2) (UniProt P0DTD1); experiment: Inhibition of C-terminal His tagged SARS CoV-2 main protease transfected in Escherichia coli BL21 (DE3) at 50 uM incubated in presence of DTT
Method in brief: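 Mpro fluorogenic inhibition assay repeated with 1 mM DTT added to the assay buffer.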

[13] = Selectivity index, ratio of EC50 for inhibition of full length DENV2 NS2B-NS3 protease in human HeLa cells expressing luciferase reporter gene to IC50 for inhibition of C-terminal His tagged SARS CoV-2 main protease transfected in Escherichia coli BL21 (DE3); format: cell-based

SMILES	EC50 (Genome polyprotein [1]) [µM]	CC50 (HeLa [2]) [µM]	inhibition [3] [%]	inhibition [6] [%]	also measured
O=C(Nc1cccc(C(=O)Nc2ccc3c(c2)B(O)OC3)c1)c1ccccc1	13.1	> 200	45.6	51.5	Stability [4]: Stable; IC50 [5]: 52.3 µM
CCCCCC(=O)Nc1ccc2c(c1)B(O)OC2	19.2	> 200	< 10	37.2	
COc1cccc(COc2cccc(C(=O)Nc3ccc4c(c3)B(O)OC4)c2)c1		> 200	45.7	90	
O=C(Nc1ccc2c(c1)B(O)OC2)c1ccc(OCc2ccc(Cl)cc2)cc1	14.5	> 50	20.4	31.3	Stability (Genome polyprotein [7]): Stable; permeability [8]: Permeable
O=C(Nc1ccc2c(c1)B(O)OC2)c1ccc(OCc2ccccc2)cc1	8.8	> 50	39.6	54.4	
Cc1onc(-c2ccc(F)cc2)c1C(=O)Nc1ccc2c(c1)B(O)OC2	21.6	> 100	< 10	32.6	Activity (HeLa [9]): Non-Toxic
CC(C)(C)NC(=O)N[C@H](C(=O)N1C[C@H]2[C@@H]([C@H]1C(=O)NC(CC1CCC1)C(=O)C(N)=O)C2(C)C)C(C)(C)C (stereo partly drawn)			70.8		Activity [10]: Active
Cc1cccc(COc2cccc(C(=O)Nc3ccc4c(c3)B(O)OC4)c2)c1		72.6	55.5	85.2	Activity (Huh-7): Non-Toxic; Activity (dengue virus type 2): 72.6%; IC50 [5]: 59.8 µM
O=C(Nc1ccc2c(c1)B(O)OC2)c1cccc(NCc2ccccc2)c1	5.2	144	46.9	73.6	IC50 [5]: 56.9 µM
N#Cc1ccc(COc2cccc(C(=O)Nc3ccc4c(c3)B(O)OC4)c2)cc1		> 200	43.4		permeability [8]: Permeable
O=C(Nc1ccc2c(c1)B(O)OC2)c1ccc(N2CCOCC2)cc1	17.1	> 50	12.7	41.1	Activity (HeLa [9]): Non-Toxic
O=C(Nc1ccc2c(c1)B(O)OC2)c1cccc(OCc2c(Cl)cccc2Cl)c1		39.7	32.6		selectivity ratio [11]: 74; permeability [8]: Permeable
CC(C(=O)Nc1ccc2c(c1)B(O)OC2)c1cccc(Oc2ccccc2)c1 (stereo not drawn)	3.1	> 50	19	76.7	
CN(c1ccc2c(c1)B(O)OC2)S(=O)(=O)c1ccc(Cl)cc1	> 50	> 50	< 10	24.2	Activity (HeLa [9]): Non-Toxic
O=C(Nc1ccc2c(c1)B(O)OC2)c1cccc(OCc2ccc(Cl)cc2)c1		75.3	43.5		Stability (Genome polyprotein [7]): Stable
N=C(N)Nc1ccc2c(c1)B(O)OC2		> 100	88	< 10	inhibition [12]: Active; permeability [8]: Impermeable; IC50 [5]: 10 µM; Activity (HeLa [9]): Non-Toxic
OB1OCc2ccccc21 [BENZOXABOROLE]		> 100	< 10	< 10	Activity (HeLa [9]): Non-Toxic
OB1OCc2cc(F)ccc21 [TAVABOROLE]		> 50	< 10	15.3	

SMILES	EC50 (Genome polyprotein [1]) [µM]	CC50 (HeLa [2]) [µM]	inhibition [3] [%]	inhibition [6] [%]	also measured
O=C(Nc1ccccc1)Nc1ccc2c(c1)B(O)OC2	22.5	> 200	15.9	31	
O=C(Nc1ccc2c(c1)B(O)OC2)c1cccc(Oc2ccccc2)c1	6.4	> 50	34.6	77.4	
N#Cc1ccc(CNc2ccc3c(c2)B(O)OC3)cc1		> 100	< 10	41.8	
O=S(=O)(Nc1ccc2c(c1)B(O)OC2)c1ccc(Cl)cc1	9.2	> 50	< 10	51.6	permeability [8]: Permeable
Nc1ccc(C(=O)Nc2ccc3c(c2)B(O)OC3)cc1		> 200	39.7	14.3	
O=C(Nc1ccc2c(c1)B(O)OC2)c1ccc(C(F)(F)F)cc1		> 50	21	< 10	Activity (HeLa [9]): Non-Toxic
O=C(Nc1ccc2c(c1)B(O)OC2)OCc1ccccc1	4	> 50	< 10	67.5	
O=C(Nc1cccc(B(O)O)c1)c1cccc(OCc2ccccc2)c1	12.5	> 50	< 10	65.1	Ratio [13]: 5; permeability [8]: Permeable; Activity (HeLa [9]): Non-Toxic
O=C(Nc1ccc2c(c1)B(O)OC2)c1cccc(OCC2CCCCC2)c1		123	29.3	79.1	
COc1cccc(C(=O)Nc2ccc3c(c2)B(O)OC3)c1	6.4	> 100	24.3	60.1	
O=[N+]([O-])c1ccc2c(c1)B(O)OC2		> 100	< 10	14.5	
O=C(Nc1ccc2c(c1)B(O)OC2)c1ccc(Oc2ccccc2)cc1	3.5	> 50	19.5	79.7	Stability (Genome polyprotein [7]): Stable; permeability [8]: Permeable
O=C(Nc1ccc2c(c1)B(O)OC2)c1cccc(OCc2ccccc2)n1		124	99.6		IC50 [5]: 38.5 µM
O=C(Nc1ccc2c(c1)B(O)OC2)c1ccccc1OCc1ccccc1	6.1	> 50	40.6	66.7	permeability [8]: Permeable
O=C(Oc1cncc(Cl)c1)c1cccs1			95		IC50 [5]: 1.7 µM
O=C(NCc1ccc(B(O)O)cc1)c1cccc(OCc2ccccc2)c1	14	> 50	18.5	29.3	Ratio [13]: 5
Nc1ccc2c(c1)B(O)OC2		> 100	17.5	< 10	Activity (HeLa [9]): Non-Toxic
